# Measured values as given in ChEMBL document CHEMBL3877295, “Discovery of novel 3-hydroxypicolinamides as selective inhibitors of HIV-1 integrase-LEDGF/p75 interaction” (Eur J Med Chem, 2017).
# pEC50, pIC50: −log10 of the molar value.
# Assays:
# [1] = Inhibition of HIV1 recombinant GST/His-tagged integrase 3'-processing activity expressed in Escherichia coli BL21(DE3) assessed as reduction in 19-mer product using 5'-end 32P labeled linear 21-mer substrate preincubated for 30 mins followed by substrate addition measured after 1 hr by PAGE analysis; design: species or system Human immunodeficiency virus 1
# Procedure, shortened: (§1)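 Recombinant wild-type integrase (200 nM final) preincubated with inhibitor in 50 mM NaCl, 1 mM HEPES pH 7.5, 10% glycerol, 7.5 mM MnCl2, 0.1 mg/mL BSA. Substrate: 21-mer top strand 5'-labelled with [γ-32P]ATP by T4 polynucleotide kinase, kinase heat-killed at 95 °C for 15 min, annealed to 1.5-fold molar excess bottom strand, and spin-column cleaned.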
# [2] = Inhibition of HIV1 recombinant GST/His-tagged integrase strand transfer activity expressed in Escherichia coli BL21(DE3) using 5'-end 32P labeled linear 21-mer substrate preincubated for 30 mins followed by substrate addition measured after 1 hr by PAGE analysis; design: species or system Human immunodeficiency virus 1; procedure, shortened: as §1
# [3] = Therapeutic Index, ratio of CC50 for human C8166 cells to EC50 for HIV1 3B infected in human C8166 cells; assay type: cell-based; settings: read-out: Ratio CC50/EC50
# [4] = tested on: Human immunodeficiency virus 1; experiment: Antiviral activity against HIV1 3B infected in human C8166 cells assessed as reduction in virus-induced cytopathic effect by MTT assay; assay type: functional, cell-based; settings: Human immunodeficiency virus 1, 3B
# [5] = Inhibition of HIV1 His6-tagged integrase/FLAG-tagged LEDGF/p75 protein-protein interaction expressed in Escherichia coli BL21(DE3) preincubated with integrase for 30 mins followed by LEDGF/p75 addition measured after 60 mins by AlphaScreen assay
# Procedure, shortened: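 His6-integrase (300 nM final) preincubated with compound […] for 30 min at 4 °C. FLAG-LEDGF/p75 (300 nM final) added for 60 min at 4 °C. Ni-chelate donor and anti-FLAG acceptor beads (20 µg/mL each) added for 1 h at 30 °C, then acceptor emission read.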
# [6] = Cytotoxicity against human C8166 cells assessed as reduction in cell viability after 72 hrs by MTT assay; assay type: toxicity, cell-based
# [7] = Therapeutic Index, ratio of CC50 for human MT4 cells to EC50 for HIV1 3B infected in human MT4 cells; assay type: cell-based; settings: read-out: Ratio CC50/EC50
# [8] = Cytotoxicity against human MT4 cells assessed as reduction in cell viability after 72 hrs by MTT assay; assay type: toxicity, cell-based
# [9] = tested on: Human immunodeficiency virus 1; experiment: Antiviral activity against HIV1 3B infected in human MT4 cells assessed as reduction in virus-induced cytopathic effect by MTT assay; assay type: functional, cell-based; settings: Human immunodeficiency virus 1, 3B
# [10] = Inhibition of HIV1 GST-tagged integrase and His6-tagged integrase mutant dimerization expressed in Escherichia coli BL21(DE3) after overnight incubation by AlphaScreen assay; design: species or system Human immunodeficiency virus 1
SMILES,pIC50 [1],pIC50 [2],selectivity ratio [3],pEC50 [4],pIC50 [5],CC50 at 72 h [6],selectivity ratio [7],CC50 at 72 h [8],pEC50 [9],pIC50 [10]
O=C(NCC1CCCCC1)c1ncccc1O,< 4.70,< 4.70,2.1,4.18,4.72,137 µM,–,–,–,–
CC(C)CCN(Cc1ccc(F)cc1)C(=O)c1ncccc1O,< 4.70,< 4.70,–,–,< 4.70,–,3.9,268 µM,4.16,–
O=c1oc2cccnc2c(=O)n1Cc1cccs1,< 4.70,< 4.70,–,–,< 4.70,–,5.2,363 µM,4.16,–
O=C(NCc1ccc(F)cc1)c1ccc(O)cn1,< 4.70,< 4.70,–,–,< 4.70,–,–,–,–,–
O=C(NCc1ccc(F)cc1)c1ncccc1O,< 4.70,< 4.70,1.5,4.11,5.07,114 µM,–,–,–,5.21
O=C(NCc1cccc2ccccc12)c1ncccc1O,< 4.70,< 4.70,1.5,4.24,< 4.70,88.8 µM,–,–,–,–
CCCCN(Cc1ccc(F)cc1)C(=O)c1ncccc1O,< 4.70,< 4.70,–,–,4.92,–,–,> 660 µM,< 3.48,4.85
CCCCNC(=O)c1ncccc1O,< 4.70,< 4.70,–,< 3.30,< 4.70,> 1000 µM,–,–,–,–
O=C(NCc1ccco1)c1ncccc1O,< 4.70,< 4.70,2.1,3.57,5.62,575 µM,–,–,–,5.00
O=C(NCc1ccc(F)c(Cl)c1)c1ncccc1O,< 4.70,< 4.70,16,4.72,5.38,310 µM,–,–,–,–
CC(C)CN(Cc1ccc(F)cc1)C(=O)c1ncccc1O,< 4.70,< 4.70,–,–,< 4.70,–,< 1,247 µM,3.57,–
O=C(Nc1ccc(F)cc1)c1ncccc1O,< 4.70,< 4.70,> 45,4.71,5.10,> 860 µM,–,–,–,–
O=C(NCc1ccc([N+](=O)[O-])cc1)c1ncccc1O,< 4.70,< 4.70,4.8,4.58,5.40,127 µM,–,–,–,–
COc1cc(CNC(=O)c2ncccc2O)cc(OC)c1OC,< 4.70,< 4.70,> 9,4.23,5.60,> 500 µM,–,–,–,5.01
Nc1ccc(CNC(=O)c2ncccc2O)cc1,< 4.70,< 4.70,> 2.3,3.59,5.77,> 596 µM,–,–,–,5.40
O=C(NCc1ccco1)c1cccnc1O,–,–,–,–,< 4.00,–,–,–,–,–
O=c1oc2cccnc2c(=O)n1Cc1ccc(F)cc1,< 4.70,< 4.70,–,–,< 4.70,–,4.3,311 µM,4.13,–
C=C(C)CN(Cc1ccc(F)cc1)C(=O)c1ncccc1O,< 4.70,< 4.70,–,–,< 4.70,–,< 1,272 µM,3.55,–
COc1cccnc1C(=O)NCc1ccc(F)cc1,< 4.70,< 4.70,–,–,< 4.70,–,–,–,–,–
O=C(NCc1cccs1)c1ncccc1O,< 4.70,< 4.70,2.9,4.12,5.12,218 µM,–,–,–,5.10
O=C(NCc1ccc(F)cc1)c1ncccc1F,< 4.70,< 4.70,–,–,< 4.70,–,–,–,–,–
O=C(NCc1ccc(F)cc1)c1nc(N2CCCCS2(=O)=O)c2cccnc2c1O,8.27,9.10,52800,8.63,–,123 µM,–,–,–,–
O=C(NCc1ccc(F)cc1)c1cccc(O)n1,< 4.70,< 4.70,–,–,< 4.70,–,–,–,–,–
O=C(NCc1ccc2[nH]ccc2c1)c1ncccc1O,< 4.70,< 4.70,2,4.15,5.34,138 µM,–,–,–,5.10
O=C(NCc1ccc(F)cc1)c1cc(O)ccn1,< 4.70,< 4.70,–,–,< 4.70,–,–,–,–,–
O=C(NCc1ccc(C(F)(F)F)cc1)c1ncccc1O,< 4.70,< 4.70,< 1,4.36,< 4.70,31.4 µM,–,–,–,–
O=C(NCc1ccc(F)cc1)c1ccccn1,< 4.70,< 4.70,–,–,< 4.70,–,–,–,–,–
Nc1cccc(C(=O)NCc2ccco2)c1O,–,< 4.00,–,–,4.29,–,–,–,–,–
